Consider one molecule from ChEMBL document CHEMBL4725355, “Design, Synthesis, and Preclinical Evaluation of 3-Methyl-6-(5-thiophenyl)-1,3-dihydro-imidazo[4,5-b]pyridin-2-ones as Selective GluN2B Negative Allosteric Modulators for the Treatment of Mood Disorders” (J Med Chem, 2020).

In brackets after ≈: the same amount, converted by molar mass. Bounds are passed on as bounds.

Data set [1] has as its target Voltage-gated inwardly rectifying potassium channel KCNH2 (Homo sapiens, UniProt Q12809). In words: Inhibition of human ERG expressed in CHO cells measured after 5 mins by Qpatch method. The data set is classed as cell-based. In short, it runs like this: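 CHO cells stably expressing hERG, whole-cell QPatch. Vehicle applied 5 min, then 0.3, 3.0, 10 and 30 µM in rising order, each concentration applied twice. Current measured after 5 min as the average of 3 voltage pulses; block taken relative to vehicle pretreatment, mean ± SEM.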
(In general: The patch-clamp technique gives a direct electrical read-out from membranes.)

A short description of data set [2]: Ex vivo receptor occupancy at GluN2B in Sprague-Dawley rat assessed as 3-[3H] 1-(azetidin-1-yl)-2-[6-(4-fluoro-3-methyl-phenyl)pyrrolo[3,2-b]pyridin-1-yl]-ethanone labelling at 3 mg/kg, po measured after 0.5 hrs by autoradiography. Type of data set: functional. In short, it runs like this: (§1)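 Rats dosed orally at 3 mg/kg in 20% HP-β-CD; brains taken at 0.5, 2 and 6 h. Ex vivo autoradiography of brain slices with the ³H pyrrolo[3,2-b]pyridine GluN2B tracer. Labelling expressed relative to matching brain areas of vehicle-treated animals; n=2, ± SEM.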

Data set [3] can be described thus: Ex vivo receptor occupancy at GluN2B in Sprague-Dawley rat assessed as 3-[3H] 1-(azetidin-1-yl)-2-[6-(4-fluoro-3-methyl-phenyl)pyrrolo[3,2-b]pyridin-1-yl]-ethanone labelling at 3 mg/kg, po measured after 2 hrs by autoradiography. Type of data set: functional. In short, it runs like this:
as §1

A short description of data set [4]: Cmax in Sprague-Dawley rat brain at 3 mg/kg, po after 2 hrs by LC-MS/MS analysis. The data set is classed as ADME, organism-based. Further details: route oral, dose 3 mg/kg, time 2 hrs. In outline: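 Oral dose of 3 mg/kg in 20% HP-β-CD to rats. Brain concentration was measured alongside ex vivo GluN2B occupancy over a 6 h time course (0.5, 2 and 6 h), n=2.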

A short description of data set [5]: Drug level in Sprague-Dawley rat brain cerebellum at 0.03 mg/kg, iv after 30 min by LC-MS/MS analysis. The data set is classed as ADME, organism-based. As to conditions: read-out: Drug uptake. In short, it runs like this:
(§2)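 Single i.v. dose of 0.03 mg/kg in 50% (w/v) PEG/water, pH 7.4; rats n=3 per group, killed at 5, 10, 30, 60 and 120 min. Cerebellum, cortex, striatum and hippocampus dissected, weighed and homogenized; drug quantified by LC-MS/MS and normalized to tissue weight. P<0.05 taken as significant versus cerebellum.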

Data set [6] in a line: Drug level in Sprague-Dawley rat brain hippocampus at 0.03 mg/kg, iv after 120 min by LC-MS/MS analysis. The data set is classed as ADME, organism-based. To be noted: read-out: Drug uptake. In outline:
as §2

Data set [7] in a line: Ex vivo receptor occupancy at GluN2B in po dosed Sprague-Dawley rat assessed as 3-[3H] 1-(azetidin-1-yl)-2-[6-(4-fluoro-3-methyl-phenyl)pyrrolo[3,2-b]pyridin-1-yl]-ethanone labelling measured after 60 mins by autoradiography. Type of data set: functional, organism-based. In outline:
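Oral dosing at 8 dose levels in 20% HP-β-CD; 3 rats per group. GluN2B occupancy in hippocampus measured 60 min post dose by ex vivo radiotracer autoradiography and calculated versus naïve controls, mean ± SEM. Plasma concentrations paired with occupancy to derive EC50 and dose ED50.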

The target in data set [8] is T1, Cytochrome P450 2C8 (Homo sapiens, UniProt P10632).
T1 sequence (P10632 whole entry): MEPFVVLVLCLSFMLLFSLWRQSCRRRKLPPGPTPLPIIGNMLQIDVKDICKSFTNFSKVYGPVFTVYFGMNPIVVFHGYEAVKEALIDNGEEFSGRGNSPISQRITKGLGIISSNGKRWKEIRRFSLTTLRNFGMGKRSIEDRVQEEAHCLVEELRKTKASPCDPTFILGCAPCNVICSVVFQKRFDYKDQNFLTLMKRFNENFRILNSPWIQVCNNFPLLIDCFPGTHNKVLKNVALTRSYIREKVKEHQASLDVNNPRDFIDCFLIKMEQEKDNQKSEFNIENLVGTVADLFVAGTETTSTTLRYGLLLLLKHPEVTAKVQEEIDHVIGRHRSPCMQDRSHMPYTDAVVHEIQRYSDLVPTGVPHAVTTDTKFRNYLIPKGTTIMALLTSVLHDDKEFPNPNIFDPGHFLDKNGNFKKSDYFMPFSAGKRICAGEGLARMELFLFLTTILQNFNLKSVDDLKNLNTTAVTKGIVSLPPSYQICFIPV
In words: Inhibition of CYP2C8 in human liver microsomes using amodiaquine as substrate measured after 15 mins by LC-MS/MS analysis. The data set is classed as ADME. In outline:
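Human liver microsomes incubated with isoform-specific probe substrates and the test compound at concentrations up to 20 µM. IC50 derived from inhibition of metabolite formation; mean of two independent experiments, with known specific inhibitors as positive controls.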
In general terms: Microsomes from liver hold many membrane-bound enzymes, among them those of drug oxidation.

In data set [9] the target is T2, Cytochrome P450 3A4 (Homo sapiens, UniProt P08684). Description: Time-dependent inhibition of CYP3A4 in human liver microsomes at 10 uM using testosterone as substrate by LC-MS/MS analysis. The data set is classed as ADME. In outline:
(§3)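 CYP3A4 time-dependent inhibition in human liver microsomes. The compound (0.4 to 10 μM) was tested with and without 30 min preincubation. IC50 was taken from percent activity remaining versus vehicle, averaged over two independent experiments. A >2-fold IC50 shift after preincubation was the threshold for time-dependent inhibition.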

Data set [10] addresses T2, Cytochrome P450 3A4. Description: Time-dependent inhibition of CYP3A4 in human liver microsomes at 10 uM using nifedipine as substrate by LC-MS/MS analysis. Type of data set: ADME. In short, it runs like this: as §3
Data set [11] in a line: Clearance in dog at 0.1 mg/kg, iv by LC-MS/MS analysis. To be noted: in vivo. The data set is classed as ADME, organism-based, Canis lupus familiaris.
A short description of data set [12]: Oral bioavailability in Sprague-Dawley rat at 2.5 mg/kg by LC-MS/MS analysis. The data set is classed as ADME, organism-based. As to conditions: in vivo.
Data set [13] can be described thus: AUC (infinity) in monkey at 0.1 mg/kg, iv by LC-MS/MS analysis. Type of data set: ADME, organism-based, Macaca mulatta. To be noted: rhesus monkey, in vivo. Further details: time infinity, route intravenous, dose 0.1 mg/kg.
The nature of data set [14]: Cmax in Sprague-Dawley rat at 250 mg/kg, po administered via gavage after 24 hrs using HPMC formulation by LC-MS/MS analysis. The data set is classed as ADME, organism-based. Further details: route oral, time 24 hrs, dose 250 mg/kg. As to conditions: in vivo. In outline:
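Single oral gavage dose to male Sprague Dawley rats, 3 per dose level. Vehicles were a standard suspension in 5% HPMC (125, 250, 500 or 1000 mg/kg) or a nanosuspension (API:polymer 4:1), with stock diluted in vehicle on the day of dosing (100, 250 or 500 mg/kg). Blood was sampled at time points from 0.5 to 24 h.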

Data set [15] can be described thus: Tmax in Sprague-Dawley rat at 250 mg/kg, po administered via gavage after 24 hrs using HPMC formulation by LC-MS/MS analysis. The data set is classed as ADME, organism-based. As to conditions: in vivo. In outline: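 Single oral gavage of a 5% HPMC suspension at 125, 250, 500 or 1000 mg/kg to male Sprague Dawley rats, 3 per group. Plasma was sampled at 6 time points from 0.5 to 24 h.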

Data set [16] in a line: AUC (0 to 24 hrs) in Sprague-Dawley rat at 500 mg/kg/day, po administered as nanosuspension measured for 14 days measured post last dose by LC-MS/MS analysis. The data set is classed as ADME, organism-based. As to conditions: in vivo. The arrangement: route oral, dose 500 mg/kg/day, time 14 day. In outline:
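Repeated daily oral dosing of the nanosuspension to rats for 14 days, up to 500 mg/kg/day.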

A short description of data set [17]: Toxicity in Sprague-Dawley rat assessed as change in behavior at 500 mg/kg/day, po administered as nanosuspension measured after 2 days. The data set is classed as organism-based. To be noted: in vivo, 48 h, time 2 day. In short, it runs like this: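 Repeated daily oral dosing of a nanosuspension to rats for 14 days, with 500 mg/kg/day as the high dose. Clinical observations were recorded, and animals were moved to individual caging on Day 6.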

Where [18] appears, read: Rattus norvegicus, Sprague-Dawley, po, 1 h, time 60 min.

T2 sequence (P08684 whole entry): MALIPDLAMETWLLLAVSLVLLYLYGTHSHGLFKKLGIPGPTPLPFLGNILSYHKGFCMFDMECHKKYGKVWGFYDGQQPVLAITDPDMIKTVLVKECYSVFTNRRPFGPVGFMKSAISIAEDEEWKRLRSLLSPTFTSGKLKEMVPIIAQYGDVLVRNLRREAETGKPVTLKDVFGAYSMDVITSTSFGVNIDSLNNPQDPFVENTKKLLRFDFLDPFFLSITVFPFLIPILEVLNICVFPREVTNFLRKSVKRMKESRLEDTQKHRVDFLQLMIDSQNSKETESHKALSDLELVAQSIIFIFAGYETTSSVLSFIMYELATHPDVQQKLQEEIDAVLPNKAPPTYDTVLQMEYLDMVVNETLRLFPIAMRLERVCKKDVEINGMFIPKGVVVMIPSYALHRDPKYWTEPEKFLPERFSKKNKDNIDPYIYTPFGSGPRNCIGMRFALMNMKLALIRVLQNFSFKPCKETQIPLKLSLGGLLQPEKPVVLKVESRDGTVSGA
Chain of Voltage-gated inwardly rectifying potassium channel KCNH2 (Q12809 whole entry): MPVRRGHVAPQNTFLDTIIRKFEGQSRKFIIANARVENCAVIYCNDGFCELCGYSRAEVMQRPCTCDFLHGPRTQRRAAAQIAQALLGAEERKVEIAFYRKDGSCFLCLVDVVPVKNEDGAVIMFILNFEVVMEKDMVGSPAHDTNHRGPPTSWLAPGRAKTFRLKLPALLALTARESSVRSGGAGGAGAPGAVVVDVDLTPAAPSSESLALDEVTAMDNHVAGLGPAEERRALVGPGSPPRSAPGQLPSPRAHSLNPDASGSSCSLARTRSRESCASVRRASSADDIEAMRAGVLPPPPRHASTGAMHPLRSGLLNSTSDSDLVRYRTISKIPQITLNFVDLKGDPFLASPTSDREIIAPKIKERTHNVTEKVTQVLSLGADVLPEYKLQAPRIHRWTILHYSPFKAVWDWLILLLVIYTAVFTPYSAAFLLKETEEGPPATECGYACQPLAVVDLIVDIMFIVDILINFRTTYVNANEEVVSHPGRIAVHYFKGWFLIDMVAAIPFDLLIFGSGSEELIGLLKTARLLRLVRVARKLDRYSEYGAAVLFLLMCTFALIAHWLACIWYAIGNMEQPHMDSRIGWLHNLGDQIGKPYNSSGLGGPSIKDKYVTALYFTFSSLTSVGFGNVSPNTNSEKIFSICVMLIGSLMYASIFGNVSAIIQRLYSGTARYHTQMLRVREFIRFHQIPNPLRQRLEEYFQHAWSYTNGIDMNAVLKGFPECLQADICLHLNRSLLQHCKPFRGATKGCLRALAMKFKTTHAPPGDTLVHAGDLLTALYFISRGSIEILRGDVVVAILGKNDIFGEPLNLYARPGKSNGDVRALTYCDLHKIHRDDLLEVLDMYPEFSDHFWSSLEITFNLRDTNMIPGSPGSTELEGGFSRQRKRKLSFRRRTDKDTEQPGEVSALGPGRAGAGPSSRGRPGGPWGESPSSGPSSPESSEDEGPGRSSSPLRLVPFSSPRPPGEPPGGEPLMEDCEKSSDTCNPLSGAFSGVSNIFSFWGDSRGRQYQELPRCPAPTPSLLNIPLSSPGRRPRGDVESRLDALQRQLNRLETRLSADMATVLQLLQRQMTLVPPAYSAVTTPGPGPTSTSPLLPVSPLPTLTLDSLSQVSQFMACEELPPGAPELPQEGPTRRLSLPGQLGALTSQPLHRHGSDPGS

Consider `Cn1c(=O)n(CC(=O)N2CCC2)c2cc(-c3ccc(C(F)(F)F)s3)cnc21`, for which the values for the IC50 in data set [1] and in [8] were over 30 µM and over 50 µM, respectively. The Occ in data set [2] stood at 87%; in [3] it was 76%. In addition, the results for the Cmax in data set [4] and in data set [14] were 765 ng/g and 5480 ng/mL, respectively. Also, the concentration at 0.5 h in data set [5] came to 13.8 ng/mL. For the same molecule, the concentration at 2 h in data set [6] was 10.1 ng/mL. Moreover, the EC50 in data set [7] (Rattus norvegicus, Sprague-Dawley) is 0.407 µg/mL (≈ 1.03 µM). Also, the ED50 in data set [7] (setting [18]) was 0.86 mg/kg. The ED70 in data set [7] (setting [18]) came out at 1.44 mg/kg. Besides, in data set [7] (time 60 min, 1 h), the concentration for an effect of 70% (EC70) is 0.716 µg/mL (≈ 1.81 µM). The fEC70 in data set [7] (time 60 min, 1 h) stood at 40 ng/mL. The TDI entry in [9] and in [10] was “Not Active” each time. This molecule registered a clearance in data set [11] of 17 mL/min/kg. Also, the bioavailability in data set [12] came out at 132%. In [13], this molecule displayed an area under the curve AUC(0-inf) of 0.19 µg·h/mL. The time of peak concentration (Tmax) in data set [15] turned out to be 2.7 h. The AUC at 336 h in data set [16] was 222 µg·h/mL. Further, the Activity entry in data set [17] is recorded as “Toxic”.

What is called IC50 is the point on the concentration scale where inhibition reaches its midpoint. By Cmax is commonly meant the peak of the concentration-time curve. Broadly, the EC50 is the concentration at which the effect is half-maximal. The ED50 is the dose that gives a 50% effect, or the effect in half of the subjects. The EC70 is the concentration at which the effect reaches the 70% level. As a reminder, the clearance is the rate of elimination divided by the concentration. As usually defined, the AUC(0-inf) is the area under the concentration-time curve extrapolated to infinity. As usually defined, the Tmax is the time from dosing to the highest level. Usually AUC stands for the area under the concentration-time curve, a measure of exposure.
